For test [1], the target named is T1, 5-hydroxytryptamine receptor 4 (Homo sapiens, UniProt Q13639). The test is described as follows: Binding affinity was determined against cloned 5-hydroxytryptamine 4E receptor isoform expressed in C6 glial cells incubated with 0.2 nM [3H]GR-113808. It is filed as cell-based.
Test [2] has as its target T1, 5-hydroxytryptamine receptor 4. Briefly: Binding affinity was determined against cloned 5-hydroxytryptamine 4A receptor isoform expressed in COS-7 cells. It is filed as cell-based.
The target is the same in test [3]. Briefly: Binding affinity was determined against cloned 5-hydroxytryptamine 4B receptor isoform expressed in COS-7 cells. It is filed as cell-based.
Test [4] shares this target. The test is described as follows: Binding affinity was determined against cloned 5-hydroxytryptamine 4C receptor isoform expressed in COS-7 cells. It is filed as cell-based.
Test [5] has the same target. Briefly: Binding affinity was determined against cloned 5-hydroxytryptamine 4D receptor isoform expressed in COS-7 cells. It is filed as cell-based.
The target is the same in test [6]. The test is described as follows: Concentration required to produce half-maximal response against 5-hydroxytryptamine receptor on the L-type calcium current (I Ca) in isolated human atrial myocytes. It is filed as cell-based, Cardiac atrium. A digest of the protocol: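 Whole-cell patch clamp on enzymatically dissociated human atrial myocytes, room temperature (19–25 °C); Cs-based internal, pCa 8.5; I_Ca at 0 mV every 8 s, peak minus current at end of 400-ms pulse.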

Test [7] shares this target. Briefly: ,Antagonism of stimulation of 5-hydroxytryptamine receptor on the L-type calcium current (I Ca) in isolated human atrial myocytes. It is filed as functional, cell-based, Cardiac atrium.

Each structure is given as a SMILES string.

T1 sequence (Q13639 whole entry, canonical isoform): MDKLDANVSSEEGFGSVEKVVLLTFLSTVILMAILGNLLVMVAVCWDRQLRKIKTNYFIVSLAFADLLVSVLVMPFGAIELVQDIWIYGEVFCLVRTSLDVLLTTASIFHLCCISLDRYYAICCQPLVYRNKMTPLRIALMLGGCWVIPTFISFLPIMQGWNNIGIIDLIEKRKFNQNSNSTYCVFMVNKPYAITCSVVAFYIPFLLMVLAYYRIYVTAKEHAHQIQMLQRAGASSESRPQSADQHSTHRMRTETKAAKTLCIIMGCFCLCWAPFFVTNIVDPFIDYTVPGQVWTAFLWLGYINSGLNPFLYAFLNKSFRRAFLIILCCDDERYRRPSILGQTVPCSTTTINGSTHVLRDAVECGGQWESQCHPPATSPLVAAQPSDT

Turning to `COc1cccc(N2CCN(CCOC(=O)c3cc(Cl)c(N)cc3OC)CC2)c1`, the Ki in test [1] turned out to be 3 nM.
In test [1], `COc1cc(N)c(Cl)cc1C(=O)OCCN1CCN(c2cnccn2)CC1` yielded a Ki of 1.4 nM.
`COc1cc(N)c(Cl)cc1C(=O)OCCN1CCN(c2cccc(C(F)(F)F)c2)CC1`: the Ki in test [1] turned out to be 199 nM.
In test [1], `COc1cc(N)c(Cl)cc1C(=O)OCCN1CCN(c2cnc(Cl)nc2)CC1` registered a Ki of 9.8 nM.
`COc1cc(N)c(Cl)cc1C(=O)OCCN1CCN(c2ccc(Cl)cc2)CC1` showed an inhibition constant Ki in test [1] of 715 nM. Compared with the last compound, the Ki is about 73-fold higher.
In test [1], `COc1cc(N)c(Cl)cc1C(=O)OCCN1CCN(c2ccccc2OC)CC1` gave a Ki of 64 nM.
In the case of `COc1cc(N)c(Cl)cc1C(=O)OCCN1CCN(c2ccccc2)CC1`, the Ki in test [1] is 14.3 nM; in test [2] it was 23 nM; in test [3] it was 55 nM; in test [4], 12.5 nM; in test [5], 32 nM.
Compound `COc1cc(N)c(Cl)cc1C(=O)OCCN1CCN(c2ccccc2Cl)CC1` had a Ki in test [1] of 296 nM.
In the case of `COc1cc(N)c(Cl)cc1C(=O)OCCN1CCN(C(=O)OC(C)(C)C)CC1`, in test [1], the Ki was greater than 1000 nM.
In test [1], `COc1ccc(N2CCN(CCOC(=O)c3cc(Cl)c(N)cc3OC)CC2)cc1` gave an inhibition constant Ki of 17.7 nM.
Same read-out and setting: in the case of `COc1cc(N)c(Cl)cc1C(=O)OCCN1CCN(C)CC1` it was greater than 1000 nM; in that of `COc1cc(N)c(Cl)cc1C(=O)OCCN1CCN(c2ccc(Cl)nn2)CC1`, 2 nM.
As for `COc1cc(N)c(Cl)cc1C(=O)OCCN1CCN(c2ccccn2)CC1`, affinity in test [1] was put at a Ki of 1.5 nM.
Regarding `COc1cc(N)c(Cl)cc1C(=O)OCCN1CCN(c2ccncn2)CC1`, affinity in test [1] was put at a Ki of 9.2 nM. Compared with the last compound, the Ki is about 6.1-fold higher.
For `COc1cc(N)c(Cl)cc1C(=O)OCCN1CCNCC1`, the Ki in test [1] is greater than 1000 nM.
With `Cn1cc(C(=O)OCC2CCN(CCNS(C)(=O)=O)CC2)c2ccccc21`, in test [1], affinity was put at a Ki of 0.1 nM. This counts as sub-nanomolar.
`COc1cc(N)c(Cl)cc1C(=O)OCCN1CCN(c2ccccc2F)CC1` registered a Ki in test [1] of 16.8 nM.
In test [1], `COc1cc(N)c(Cl)cc1C(=O)OCCN1CCN(c2ccc(F)cc2)CC1` yielded a Ki of 23.1 nM. The Ki values of the last two compounds are within 1.5-fold of each other.
Consider `COc1cc(N)c(Cl)cc1C(=O)OCCN1CCN(c2ncccn2)CC1`, for which the Ki came out at 1 nM in test [1]; 3.5 nM in test [2]; 8.1 nM in test [3]; 2.47 nM in test [4]; 7.03 nM in test [5]. For the same compound, the half-maximal effective concentration (EC50) in test [6] was 4.5 nM. Also, the Kd in test [7] stood at 0.7 nM.
The compound `CCOC(=O)N1CCN(CCOC(=O)c2cc(Cl)c(N)cc2OC)CC1` gave an inhibition constant Ki in test [1] of 23 nM. This counts as double-digit nanomolar.
Still for that read-out and setting: in the case of `COc1cc(N)c(Cl)cc1C(=O)OCCN1CCN(c2cccc(Cl)c2)CC1` it was 162 nM.
In turn, `COc1cc(N)c(Cl)cc1C(=O)OCCN1CCN(c2ccncc2)CC1` displayed a Ki in test [1] of 3.5 nM.
Still for that read-out and setting: the figure for `COc1cc(N)c(Cl)cc1C(=O)OCCN1CCN(c2cccnn2)CC1` is 1.4 nM; for `COc1cc(N)c(Cl)cc1C(=O)OCCN1CCN(c2cccc3ccccc23)CC1` it is greater than 1000 nM.
In turn, `COc1cc(N)c(Cl)cc1C(=O)OCCCN1CCN(c2ccccc2)CC1` gave a Ki in test [1] of 11.5 nM.
For `COc1cc(N)c(Cl)cc1C(=O)OCCN1CCN(Cc2ccccc2)CC1`, affinity in test [1] was put at a Ki of 240 nM.

Values taken from ChEMBL document CHEMBL1133682, “New arylpiperazine derivatives as antagonists of the human cloned 5-HT(4) receptor isoforms” (J Med Chem, 2000).
